Calls of active or inactive are those of the source. No cut-off for these calls is given here.

The values that follow come from ChEMBL document CHEMBL1132976, “Biarylcarbamoylindolines are novel and selective 5-HT(2C) receptor inverse agonists: identification of 5-methyl-1-[[2-[(2-methyl-3-pyridyl)oxy]- 5-pyridyl]carbamoyl]-6-trifluoromethylindoline (SB-243213) as a potential antidepressant/anxiolytic agent” (J Med Chem, 2000).

The target of test [1] is T1, 5-hydroxytryptamine receptor 2B (Homo sapiens, UniProt P41595). The test is described as follows: Binding affinities towards human cloned 5-hydroxytryptamine 2B receptor in HEK293 cells using [3H]5-HT as radioligand. It is filed as cell-based. A digest of the protocol:
(§1)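 Competition binding at human cloned receptors expressed in HEK 293 cells. Radioligands: [3H]ketanserin for 5-HT2A, [3H]5-HT for 5-HT2B, [3H]mesulergine for 5-HT2C. Values are pKi, given as the mean of at least two determinations, each within 0.2 log unit of the mean.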

The target of test [2] is Cytochrome P450 2C9 (Homo sapiens, UniProt P11712). The test is described as follows: Inhibition of heterologously expressed human cytochrome P450 2C9. The class given is ADME.
Cytochrome P450 2C9, sequence (P11712 whole entry): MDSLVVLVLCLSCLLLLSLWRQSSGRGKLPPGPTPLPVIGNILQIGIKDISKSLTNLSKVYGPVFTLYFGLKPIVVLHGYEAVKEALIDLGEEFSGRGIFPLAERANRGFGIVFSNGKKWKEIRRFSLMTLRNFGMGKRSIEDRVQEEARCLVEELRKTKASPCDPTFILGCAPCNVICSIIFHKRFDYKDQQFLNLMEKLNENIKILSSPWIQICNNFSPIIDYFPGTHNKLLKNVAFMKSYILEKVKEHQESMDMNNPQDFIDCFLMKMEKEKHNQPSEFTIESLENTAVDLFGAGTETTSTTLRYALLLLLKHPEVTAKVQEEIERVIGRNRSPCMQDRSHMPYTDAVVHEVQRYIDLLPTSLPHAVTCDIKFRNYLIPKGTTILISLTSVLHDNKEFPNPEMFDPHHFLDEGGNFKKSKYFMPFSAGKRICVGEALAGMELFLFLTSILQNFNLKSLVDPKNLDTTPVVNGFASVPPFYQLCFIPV
The target of test [3] is T2, Cytochrome P450 1A2 (Homo sapiens, UniProt P05177).
T2 sequence (P05177 whole entry): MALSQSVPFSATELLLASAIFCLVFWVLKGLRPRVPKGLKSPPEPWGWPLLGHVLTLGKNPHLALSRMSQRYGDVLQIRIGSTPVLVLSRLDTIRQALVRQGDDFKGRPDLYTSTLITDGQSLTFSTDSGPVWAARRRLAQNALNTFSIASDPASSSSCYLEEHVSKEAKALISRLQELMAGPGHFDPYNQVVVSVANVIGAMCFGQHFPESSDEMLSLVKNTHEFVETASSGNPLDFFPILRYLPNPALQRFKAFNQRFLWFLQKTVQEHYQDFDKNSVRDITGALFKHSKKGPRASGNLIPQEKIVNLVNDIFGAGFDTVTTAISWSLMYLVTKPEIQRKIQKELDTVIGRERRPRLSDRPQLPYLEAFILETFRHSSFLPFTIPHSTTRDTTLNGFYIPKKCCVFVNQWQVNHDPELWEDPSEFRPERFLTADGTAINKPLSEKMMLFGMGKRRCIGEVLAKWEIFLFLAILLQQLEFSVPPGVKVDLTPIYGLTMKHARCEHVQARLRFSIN
The test is described as follows: Inhibition of heterologously expressed human cytochrome P450 1A2. The class given is ADME. The essentials: (§2)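 Heterologously expressed human CYP1A2 in an isoform-selective assay. Substrate: caffeine N3-demethylation at 500 µM, at the substrate Km.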

Test [4] addresses T3, Serotonin receptor (2b and 2c) (Homo sapiens) (UniProt P41595+P28335). The test is described as follows: Selectivity index determined from the binding affinities of 5-HT2C and 5-HT2B. It is filed as protein assay.
Test [5] has as its system Rattus norvegicus. The test is described as follows: Dose required to reverse mCPP induced hypolocomotion in rat after oral administration. It is filed as functional. The following applies: read-out: ID50 (the source's name). The essentials:
(§3)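 Rat hypolocomotion model. The test compound was given orally, and mCPP was given at 7 mg/kg ip 30 min before the test. ID50 (mg/kg po) is the dose that reverses mCPP-induced hypolocomotion by 50%.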

Test [6] concerns the target T4, 5-hydroxytryptamine receptor 2A (Homo sapiens, UniProt P28223). The test is described as follows: Binding affinity towards human cloned 5-hydroxytryptamine receptor 2A in HEK293 cells, using [3H]ketanserin as radioligand. It is filed as cell-based. A digest of the protocol: as §1
Test [7] has as its target T5, Serotonin 2 receptors; 5-HT2a & 5-HT2c (Homo sapiens) (UniProt P28223+P28335). The test is described as follows: Selectivity index determined from binding affinities of 5-HT2C and 5-HT2A. It is filed as protein assay.
Test [8] has as its target Cytochrome P450 2C19 (Homo sapiens, UniProt P33261). The test is described as follows: Inhibition of heterologously expressed human cytochrome P450 2C19. The class given is ADME.
Test [9] deals with T6, 5-hydroxytryptamine receptor 2C (Homo sapiens, UniProt P28335).
T6 sequence (P28335 whole entry): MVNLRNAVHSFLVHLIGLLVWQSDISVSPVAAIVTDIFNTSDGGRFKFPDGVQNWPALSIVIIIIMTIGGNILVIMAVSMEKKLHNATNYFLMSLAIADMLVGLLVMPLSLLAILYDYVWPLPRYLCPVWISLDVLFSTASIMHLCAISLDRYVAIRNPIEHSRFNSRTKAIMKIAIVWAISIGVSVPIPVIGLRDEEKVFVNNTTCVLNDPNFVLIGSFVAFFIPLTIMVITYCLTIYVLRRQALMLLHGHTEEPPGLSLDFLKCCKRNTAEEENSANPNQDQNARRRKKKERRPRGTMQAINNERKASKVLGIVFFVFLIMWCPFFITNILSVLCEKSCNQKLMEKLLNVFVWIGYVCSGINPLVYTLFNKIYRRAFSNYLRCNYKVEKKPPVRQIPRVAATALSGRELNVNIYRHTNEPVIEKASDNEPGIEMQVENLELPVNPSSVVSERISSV
The test is described as follows: Binding affinity towards human cloned 5-hydroxytryptamine receptor 2C in HEK293 cells, using [3H]mesulergine as radioligand. It is filed as cell-based. A digest of the protocol: as §1

Test [10] has as its target Cytochrome P450 3A4 (Homo sapiens, UniProt P08684). The test is described as follows: Inhibition of heterologously expressed human cytochrome P450 3A4. The class given is ADME.
The target in test [11] is Cytochrome P450 2D6 (Homo sapiens, UniProt P10635). The test is described as follows: Inhibition of heterologously expressed human cytochrome P450 2D6. It is filed as ADME.
Cytochrome P450 2D6, sequence (P10635 whole entry): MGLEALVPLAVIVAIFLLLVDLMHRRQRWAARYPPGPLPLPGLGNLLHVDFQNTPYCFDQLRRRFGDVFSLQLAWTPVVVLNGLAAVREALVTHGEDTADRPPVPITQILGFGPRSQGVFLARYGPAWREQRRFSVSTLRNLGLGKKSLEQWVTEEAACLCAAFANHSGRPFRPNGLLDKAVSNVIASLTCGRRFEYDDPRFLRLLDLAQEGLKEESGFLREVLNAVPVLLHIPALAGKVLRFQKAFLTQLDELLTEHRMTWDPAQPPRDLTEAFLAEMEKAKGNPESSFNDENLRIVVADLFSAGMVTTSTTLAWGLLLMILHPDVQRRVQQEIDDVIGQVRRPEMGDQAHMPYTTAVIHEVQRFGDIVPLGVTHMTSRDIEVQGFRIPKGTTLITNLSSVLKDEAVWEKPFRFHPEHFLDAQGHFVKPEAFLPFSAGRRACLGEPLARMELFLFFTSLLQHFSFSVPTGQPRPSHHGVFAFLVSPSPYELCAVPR
Test [12] deals with T3, Serotonin receptor (2b and 2c) (Homo sapiens). The test is described as follows: Selectivity index for binding affinities for 5-HT2C and 5-HT2B receptors. It is filed as protein assay.
The target of test [13] is T5, Serotonin 2 receptors; 5-HT2a & 5-HT2c (Homo sapiens). The test is described as follows: Selectivity index for binding affinities for 5-HT2C and 5-HT2A receptors. It is filed as protein assay.
For test [14], the target named is T4, 5-hydroxytryptamine receptor 2A. The test is described as follows: Displacement of [3H]ketanserin from human 5-hydroxytryptamine 2A receptor expressed in HEK293 cells; compound is insoluble. The class given is cell-based. The essentials: as §1
Background: In a radioligand displacement assay an active substance lowers the binding of a labelled ligand.

The target of test [15] is T7, 5-hydroxytryptamine receptor 2C (Homo sapiens) (UniProt P28335).
T7 sequence (whole entry): T6 sequence (P28335 whole entry)
The test is described as follows: Displacement of [3H]mesulergine from human 5-hydroxytryptamine 2C receptor expressed in HEK293 cells; compound insoluble. It is filed as cell-based. The essentials: as §1

Test [16] addresses T1, 5-hydroxytryptamine receptor 2B. The test is described as follows: Displacement of [3H]5-HT from human 5-hydroxytryptamine 2B receptor expressed in HEK293 cells; compound is insoluble. It is filed as cell-based. A digest of the protocol: as §1
Test [17] concerns the target T2, Cytochrome P450 1A2. The test is described as follows: Inhibition of heterologously expressed human cytochrome P450 1A2. It is filed as ADME. A digest of the protocol:
as §2

Test [18] relates to Rattus norvegicus. The test is described as follows: Dose required to reverse mCPP induced hypolocomotion in rats after oral administration; NA=inactive. It is filed as functional, organism-based. A digest of the protocol:
as §3

In test [19] the target is T1, 5-hydroxytryptamine receptor 2B. The test is described as follows: Displacement of [3H]5-HT from human 5-hydroxytryptamine 2B receptor expressed in HEK293 cells. It is filed as cell-based. The essentials:
as §1

The test system of test [20] is Rattus norvegicus. The test is described as follows: Dose required to reverse mCPP induced hypolocomotion in rats after oral administration; IA=inactive. It is filed as functional, organism-based. A digest of the protocol:
as §3

The subject of test [21] is Rattus norvegicus. The test is described as follows: Dose required to reverse mCPP induced hypolocomotion in rats after oral administration. The class given is functional. A digest of the protocol:
as §3

T1 sequence (P41595 whole entry): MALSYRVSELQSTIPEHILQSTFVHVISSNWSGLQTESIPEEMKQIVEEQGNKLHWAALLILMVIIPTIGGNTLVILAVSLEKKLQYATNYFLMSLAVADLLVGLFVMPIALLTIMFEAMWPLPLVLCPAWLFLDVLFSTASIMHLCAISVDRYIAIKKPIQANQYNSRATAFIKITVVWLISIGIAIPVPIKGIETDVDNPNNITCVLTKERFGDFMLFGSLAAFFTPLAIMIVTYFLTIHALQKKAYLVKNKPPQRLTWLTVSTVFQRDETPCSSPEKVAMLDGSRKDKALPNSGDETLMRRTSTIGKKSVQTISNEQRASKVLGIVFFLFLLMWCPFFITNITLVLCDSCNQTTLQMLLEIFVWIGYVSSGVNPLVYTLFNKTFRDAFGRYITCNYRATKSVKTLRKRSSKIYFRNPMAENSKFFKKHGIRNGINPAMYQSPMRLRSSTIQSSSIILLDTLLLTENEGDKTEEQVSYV
T5 sequence (P28223 whole entry, looked up, one chain of several): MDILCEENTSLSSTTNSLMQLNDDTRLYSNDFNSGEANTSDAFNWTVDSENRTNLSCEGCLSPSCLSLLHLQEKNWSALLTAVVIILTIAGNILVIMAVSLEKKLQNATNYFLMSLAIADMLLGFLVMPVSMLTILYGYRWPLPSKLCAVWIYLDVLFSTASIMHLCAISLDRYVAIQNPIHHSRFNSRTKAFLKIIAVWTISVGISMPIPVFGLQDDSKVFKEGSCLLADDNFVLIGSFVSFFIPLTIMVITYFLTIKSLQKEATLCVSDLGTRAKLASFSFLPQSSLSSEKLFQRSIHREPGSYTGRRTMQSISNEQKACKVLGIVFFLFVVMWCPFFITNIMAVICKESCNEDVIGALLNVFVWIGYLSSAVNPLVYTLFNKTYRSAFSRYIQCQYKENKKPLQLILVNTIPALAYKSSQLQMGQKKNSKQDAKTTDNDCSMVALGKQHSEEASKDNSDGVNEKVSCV
T4 sequence (P28223 whole entry): as the sequence (P28223 whole entry, looked up, one chain of several) above
Cytochrome P450 2C19, sequence (P33261 whole entry): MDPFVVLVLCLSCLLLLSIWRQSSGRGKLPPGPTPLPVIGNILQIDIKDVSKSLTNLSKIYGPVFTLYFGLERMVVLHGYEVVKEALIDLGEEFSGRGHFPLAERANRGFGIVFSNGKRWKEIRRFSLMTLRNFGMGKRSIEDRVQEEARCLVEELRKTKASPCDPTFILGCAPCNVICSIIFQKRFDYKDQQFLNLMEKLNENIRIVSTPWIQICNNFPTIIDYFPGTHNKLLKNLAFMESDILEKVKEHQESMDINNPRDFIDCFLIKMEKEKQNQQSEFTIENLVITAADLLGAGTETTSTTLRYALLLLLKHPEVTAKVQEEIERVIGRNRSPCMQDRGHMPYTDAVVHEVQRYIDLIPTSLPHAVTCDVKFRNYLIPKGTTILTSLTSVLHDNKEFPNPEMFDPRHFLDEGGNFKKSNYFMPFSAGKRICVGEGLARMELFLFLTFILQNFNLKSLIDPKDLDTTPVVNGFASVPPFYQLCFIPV
Cytochrome P450 3A4, sequence (P08684 whole entry): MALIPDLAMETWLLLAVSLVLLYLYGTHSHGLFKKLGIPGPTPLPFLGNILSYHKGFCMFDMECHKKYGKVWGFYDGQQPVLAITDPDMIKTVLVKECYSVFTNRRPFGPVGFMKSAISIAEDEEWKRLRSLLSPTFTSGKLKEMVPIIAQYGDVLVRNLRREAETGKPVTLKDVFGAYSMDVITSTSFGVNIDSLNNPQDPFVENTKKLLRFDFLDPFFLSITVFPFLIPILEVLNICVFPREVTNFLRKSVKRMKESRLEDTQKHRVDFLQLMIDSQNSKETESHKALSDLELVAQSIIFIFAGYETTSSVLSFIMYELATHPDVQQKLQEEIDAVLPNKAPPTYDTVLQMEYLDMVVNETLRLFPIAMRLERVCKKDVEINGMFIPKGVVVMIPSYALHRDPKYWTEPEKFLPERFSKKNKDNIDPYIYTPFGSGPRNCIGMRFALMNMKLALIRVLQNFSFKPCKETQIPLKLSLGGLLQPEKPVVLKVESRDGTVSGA

As for `Cc1cc2c(cc1C(F)(F)F)N(C(=O)Nc1ccc(Oc3cccnc3C)nc1)CC2` [SB-243213], the inhibitory constant (Ki) is 0.1 µM in test [1], 0.158 µM in test [6] and 0.001 µM in test [9]. Besides, the concentration for half-maximal inhibition (IC50) was 23 µM in test [2]; more than 100 µM in [3]; more than 100 µM in [8]; more than 100 µM in [10]; more than 100 µM in [11]. Further, the figures for the Selectivity in test [4] and in [7] were 100 and 160, respectively. The ED50 in test [5] turned out to be 0.7 mg/kg.
Consider `Cc1cc2c(cc1Cl)N(C(=O)Nc1ccc(Oc3cccnc3C)nc1)CC2` [SB-242084], for which the Selectivity in test [12] worked out at 100; in test [13], 160. Besides, in test [8], the IC50 was more than 100 µM.
`COc1cc2c(cc1C(F)(F)F)N(C(=O)Nc1ccc(-c3ccccc3)nc1)CC2`: the “Log Ki” value in [14], in test [15] and in test [16] was “Insoluble” in each case.
For `COc1cc2c(cc1C(F)(F)F)N(C(=O)Nc1cccc(-c3cccnc3C)c1)CC2`, the values for the inhibition constant (Ki) in [1], in test [6] and in [9] were 0.0158 µM, 0.501 µM and 0.00501 µM, respectively. Also, the Inhibition in test [3] is 2%. The Selectivity in [4] amounted to 3; in [7], 100. In addition, the ED50 in test [5] was more than 10 mg/kg.
Take `COc1cc2c(cc1C(F)(F)F)N(C(=O)Nc1ccc(-c3cccnc3)nc1)CC2`: the Selectivity is 2 in test [4] and more than 2000 in test [7]. Further, half-maximal inhibition in [17] (IC50) was put at 7 µM. For the same compound, the Ki is more than 10 µM in test [6], 0.01 µM in test [19] and 0.00501 µM in [9]. Besides, the ED50 result in [18] was “inactive”.
Take `COc1cc2c(cc1C(F)(F)F)N(C(=O)Nc1cc(F)cc(-c3cccnc3)c1)CC2`: the Ki in test [1] is 0.01 µM; in test [6] it was 0.126 µM; in [9], 0.001 µM. Moreover, the IC50 in [2] is 82 µM; in [17] it was 28 µM; in test [8], more than 100 µM; in test [10], 9 µM; in test [11] it was 21 µM. The Selectivity in [4] worked out at 10; in [7], 130. The ED50 in test [5] was determined as 0.7 mg/kg.
Consider `COc1cc2c(cc1C(F)(F)F)N(C(=O)Nc1cncc(-c3ccncc3)c1)CC2`, for which the results for the Selectivity in [4] and in test [7] were 16 and 100, respectively. Besides, it took 50 µM to reach half-maximal inhibition in test [17] (IC50). The Ki in test [6] was 0.0631 µM; in [19], 0.01 µM; in test [9], 0.000631 µM.
Turning to `COc1cc2c(cc1C(F)(F)F)N(C(=O)Nc1cncc(-c3ccccc3)c1)CC2`, the Selectivity turned out to be 5 in [4] and 320 in [7]. Besides, in test [5], the ED50 was more than 20 mg/kg. Further, inhibition in test [17] was half-maximal at 2.6 µM (IC50). The values for the Ki in test [6], in test [19] and in test [9] were 1.58 µM, 0.0251 µM and 0.00501 µM, respectively.
With `COc1cc2c(cc1C(F)(F)F)N(C(=O)Nc1ccc(Oc3cccnc3C)nc1)CC2`, the inhibition constant (Ki) was 0.0501 µM in test [1], 0.794 µM in [6] and 0.000631 µM in test [9]. The Selectivity stood at 80 in test [12] and 1300 in test [13]. In test [5], the ED50 amounted to 2.8 mg/kg. Moreover, in [17], the IC50 was more than 100 µM.
Regarding `COc1cc2c(cc1C(F)(F)F)N(C(=O)Nc1cncc(-c3cccnc3)c1)CC2`, the Selectivity in [4] stood at 12; in test [7], 80. In test [17], this compound gave an Inhibition of 77%. Moreover, the Ki in [6] is 0.0631 µM; in test [19], 0.01 µM; in test [9], 0.000794 µM.
Take `COc1cc2c(cc1C(F)(F)F)N(C(=O)Nc1ccc(C(C)(C)C)c(-c3cccnc3)c1)CC2`: the Ki is 0.0398 µM in test [1], 1 µM in test [6] and 0.00316 µM in test [9]. The Selectivity in test [4] amounted to 13; in test [7], 320. For the same compound, in [20], the ED50 result is “inactive”.
On to `COc1cc2c(cc1C(F)(F)F)N(C(=O)Nc1cncc(-c3cnccc3C)c1)CC2`, for which the ED50 in test [21] is 5 mg/kg. Moreover, the Selectivity stood at 15 in test [4] and 250 in test [7]. This compound also returned an IC50 in test [17] of 0.2 µM. For the same compound, the Ki was 0.1 µM in test [6], 0.00631 µM in test [19] and 0.000398 µM in test [9].

What is called Ki is a measure of affinity in units of concentration, obtained from inhibition or displacement. Lower therefore signals tighter binding. Usually IC50 stands for the midpoint of a concentration-inhibition curve. Lower therefore signals greater potency. A word on the Inhibition: it is how much of the control response was suppressed. Low readings indicate a weak effect, high ones a strong effect.
